Assay results from ChEMBL document CHEMBL1153481, “Chromane derivatives of small aromatic molecules: Chemoenzymatic synthesis and growth inhibitory activity on human tumor cell line LoVo WT” (Bioorg Med Chem, 2009).
The source made the active and inactive calls. The rule behind the calls is not given here.

What was measured:
Format in all cases: functional, cell-based
LoVo [1] = test: Cytotoxicity against human wild type LoVo cells at 100 uM after 24 hrs by MTS assay
Procedure, shortened: (§1)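 LoVo WT human colon adenocarcinoma cells grown in D-MEM F12 with 10% FBS, penicillin/streptomycin, 37 °C, 5% CO2. Seeded 1 × 10^4 cells/well, medium replaced after 1 day with exposure medium containing test agents (0.1–300 µM; DMSO 0.3% or less). After 1–3 day exposure, MTS/PMS added for 2 h at 37 °C; formazan absorbance read at 490 nm. Viability expressed relative to DMSO-only controls.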

LoVo [2] = test: Cytotoxicity against human wild type LoVo cells after 48 hrs by MTS assay; procedure, shortened: as §1
LoVo [3] = test: Cytotoxicity against human wild type LoVo cells after 24 hrs by MTS assay; procedure, shortened: as §1
LoVo [4] = test: Induction of apoptosis in human wild type LoVo cells assessed as increase in hyplodiploid cells after 24 hrs by flow cytometry
Procedure, shortened: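 Apoptosis measured in LoVo WT cells after 24 h exposure as the percentage of hypodiploid cells (loss of fragmented DNA), determined by flow cytometry.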

Compound	Activity (LoVo [1])	IC50 (LoVo [2]) [µM]	IC50 (LoVo [3]) [µM]	Activity (LoVo [4])
CC1(C)CCc2cc(CCO)ccc2O1	inactive	–	–	–
CC1(C)CCc2c(ccc3c4c(ccc23)OC(C)(C)CC4)O1	–	395	258	inactive
Oc1ccc2cc(O)ccc2c1	–	–	–	inactive
CC1(C)CCc2c(ccc3cc(O)ccc23)O1	–	27.4	34.5	Active
